Test results: ChEMBL document CHEMBL2331333, “Synthesis, biological evaluation of new oxazolidino-sulfonamides as potential antimicrobial agents” (2013)
≈ marks a conversion by molar mass, not a printed value. Calls of active or inactive are those of the source. No cut-off for these calls is given here.

Legend:
Candida albicans [1] = assay: Antifungal activity against Candida albicans MTCC 3017 at 80 ug/ml after 48 hrs by agar dilution method; type: functional, organism-based
Method in brief: (§1)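 Same disk/dilution format as the antibacterial assay, on potato dextrose agar (39 g/L). Compounds were from DMSO stock, loaded at 1 to 80 per disk, in triplicate. Plates were incubated at 28 ± 2 °C for 48 h. MIC was the lowest amount that arrested growth. Equivalent DMSO served as solvent control.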

Staphylococcus [2] = assay: Antibacterial activity against Staphylococcus MLS-16 MTCC 2940 at 80 ug/ml after 24 hrs by agar dilution method; type: functional, organism-based
Micrococcus luteus [3] = assay: Antibacterial activity against Micrococcus luteus MTCC 2470 at 80 ug/ml after 24 hrs by agar dilution method; type: functional, organism-based
Raoultella planticola = assay: Antibacterial activity against Klebsiella planticola MTCC 530 at 80 ug/ml after 24 hrs by agar dilution method; type: functional, organism-based
[4] = system: Mycobacterium tuberculosis; assay: Antibacterial activity against Mycobacterium tuberculosis H37Rv at 32 ug/ml […] by agar dilution method; type: functional, organism-based
Bacillus subtilis [5] = assay: Antibacterial activity against Bacillus subtilis MTCC 121 after 24 hrs by agar dilution method; type: functional; settings: MTCC 121, 24 h
Pseudomonas aeruginosa [6] = assay: Antibacterial activity against Pseudomonas aeruginosa MTCC 2453 after 24 hrs by agar dilution method; type: functional; settings: MTCC 2453, 24 h
Staphylococcus aureus [7] = assay: Antibacterial activity against Staphylococcus aureus MTCC 96 at 80 ug/ml after 24 hrs by agar dilution method; type: functional, organism-based
Escherichia coli = assay: Antibacterial activity against Escherichia coli MTCC 739 at 80 ug/ml after 24 hrs by agar dilution method; type: functional, organism-based
Micrococcus luteus [8] = assay: Antibacterial activity against Micrococcus luteus MTCC 2470 after 24 hrs by agar dilution method; type: functional; settings: MTCC 2470, 24 h
Staphylococcus [9] = assay: Antibacterial activity against Staphylococcus MLS-16 MTCC 2940 after 24 hrs by agar dilution method; type: functional; settings: MLS-16 MTCC 2940, 24 h
Staphylococcus aureus [10] = assay: Antibacterial activity against Staphylococcus aureus MTCC 96 at 20 ug/ml after 24 hrs by disk diffusion method; type: functional; settings: MTCC 96, 24 h, read-out: IZ
Candida albicans [11] = assay: Antifungal activity against Candida albicans MTCC 3017 after 48 hrs by agar dilution method; type: functional; settings: MTCC 3017, 48 h; method in brief: as §1
Micrococcus luteus [12] = assay: Antibacterial activity against Micrococcus luteus MTCC 2470 at 20 ug/ml after 24 hrs by disk diffusion method; type: functional; settings: MTCC 2470, 24 h, read-out: IZ
Staphylococcus [13] = assay: Antibacterial activity against Staphylococcus MLS-16 MTCC 2940 at 20 ug/ml after 24 hrs by disk diffusion method; type: functional; settings: MLS-16 MTCC 2940, 24 h, read-out: IZ
Staphylococcus aureus [14] = assay: Antibacterial activity against Staphylococcus aureus MTCC 96 after 24 hrs by agar dilution method; type: functional; settings: MTCC 96, 24 h
Candida albicans [15] = assay: Antifungal activity against Candida albicans MTCC 3017 at 20 ug/ml after 24 hrs by disk diffusion method; type: functional; settings: MTCC 3017, 24 h, read-out: IZ
Pseudomonas aeruginosa [16] = assay: Antibacterial activity against Pseudomonas aeruginosa MTCC 2453 at 20 ug/ml after 24 hrs by disk diffusion method; type: functional; settings: MTCC 2453, 24 h, read-out: IZ
Bacillus subtilis [17] = assay: Antibacterial activity against Bacillus subtilis MTCC 121 at 20 ug/ml after 24 hrs by disk diffusion method; type: functional; settings: MTCC 121, 24 h, read-out: IZ
Bacillus subtilis [18] = assay: Antibacterial activity against Bacillus subtilis MTCC 121 at 80 ug/ml after 24 hrs by agar dilution method; type: functional, organism-based
Pseudomonas aeruginosa [19] = assay: Antibacterial activity against Pseudomonas aeruginosa MTCC 2453 at 80 ug/ml after 24 hrs by agar dilution method; type: functional, organism-based
[20] = system: Mycobacterium tuberculosis; assay: Antibacterial activity against Mycobacterium tuberculosis H37Rv after 2 to 3 weeks by broth microdilution method; type: functional
Method in brief: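 M. tuberculosis H37Rv, first screened at a single concentration of 32 in triplicate in a microtiter plate (microplate dilution assay). Compounds active in this screen were then taken to MIC determination by broth microdilution. Compounds were dissolved in DMSO.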

SMILES: O=C1O[C@@H](CNS(=O)(=O)c2cccc(Cl)c2)CN1c1ccc(N2CCSCC2)c(F)c1
- Activity (Candida albicans [1]): inactive
- Activity (Staphylococcus [2]): inactive
- Activity (Micrococcus luteus [3]): inactive
- Activity (Raoultella planticola): inactive
- Activity [4]: inactive
- MIC (Bacillus subtilis [5]): 20 µg/mL (≈ 41.2 µM)
- MIC (Pseudomonas aeruginosa [6]): 10 µg/mL (≈ 20.6 µM)
- Activity (Staphylococcus aureus [7]): inactive
- Activity (Escherichia coli): inactive

SMILES: O=C1O[C@@H](CNS(=O)(=O)c2cccs2)CN1c1ccc(N2CCOCC2)c(F)c1
- MIC (Micrococcus luteus [8]): 6 µg/mL (≈ 13.6 µM)
- MIC (Staphylococcus [9]): 4 µg/mL (≈ 9.06 µM)
- zone of inhibition at 20 µg/mL (Staphylococcus aureus [10]): 20 mm
- MIC (Candida albicans [11]): 4 µg/mL (≈ 9.06 µM)
- zone of inhibition at 20 µg/mL (Micrococcus luteus [12]): 15 mm
- zone of inhibition at 20 µg/mL (Staphylococcus [13]): 18 mm
- MIC (Staphylococcus aureus [14]): 4 µg/mL (≈ 9.06 µM)
- zone of inhibition at 20 µg/mL (Candida albicans [15]): 18 mm
- zone of inhibition at 20 µg/mL (Pseudomonas aeruginosa [16]): 19 mm
- Activity (Raoultella planticola): inactive
- Activity [4]: inactive
- zone of inhibition at 20 µg/mL (Bacillus subtilis [17]): 20 mm
- MIC (Bacillus subtilis [5]): 4 µg/mL (≈ 9.06 µM)
- MIC (Pseudomonas aeruginosa [6]): 4 µg/mL (≈ 9.06 µM)
- Activity (Escherichia coli): inactive

SMILES: O=C1O[C@@H](CNS(=O)(=O)c2ccc(Oc3ccccc3)cc2)CN1c1ccc(N2CCSCC2)c(F)c1
- MIC (Staphylococcus [9]): 8 µg/mL (≈ 14.7 µM)
- MIC (Candida albicans [11]): 20 µg/mL (≈ 36.8 µM)
- Activity (Bacillus subtilis [18]): inactive
- Activity (Micrococcus luteus [3]): inactive
- MIC (Staphylococcus aureus [14]): 8 µg/mL (≈ 14.7 µM)
- Activity (Raoultella planticola): inactive
- Activity [4]: inactive
- MIC (Pseudomonas aeruginosa [6]): 20 µg/mL (≈ 36.8 µM)
- Activity (Escherichia coli): inactive

SMILES: O=C1O[C@@H](CNS(=O)(=O)c2cc(S(=O)(=O)c3ccccc3)cs2)CN1c1ccc(N2CCOCC2)c(F)c1
- Activity (Candida albicans [1]): inactive
- Activity (Pseudomonas aeruginosa [19]): inactive
- Activity (Staphylococcus [2]): inactive
- Activity (Bacillus subtilis [18]): inactive
- Activity (Micrococcus luteus [3]): inactive
- Activity (Raoultella planticola): inactive
- Activity [4]: inactive
- Activity (Staphylococcus aureus [7]): inactive
- Activity (Escherichia coli): inactive

SMILES: O=C1O[C@@H](CNS(=O)(=O)c2ccc(F)cc2Cl)CN1c1ccc(N2CCOCC2)c(F)c1
- MIC (Staphylococcus [9]): 20 µg/mL (≈ 41 µM)
- Activity (Candida albicans [1]): inactive
- Activity (Pseudomonas aeruginosa [19]): inactive
- Activity (Micrococcus luteus [3]): inactive
- MIC (Staphylococcus aureus [14]): 20 µg/mL (≈ 41 µM)
- Activity (Raoultella planticola): inactive
- Activity [4]: inactive
- MIC (Bacillus subtilis [5]): 8 µg/mL (≈ 16.4 µM)
- Activity (Escherichia coli): inactive

SMILES: O=C1O[C@@H](CNS(=O)(=O)c2ccc(F)cc2)CN1c1ccc(N2CCOCC2)c(F)c1
- MIC (Staphylococcus [9]): 10 µg/mL (≈ 22.1 µM)
- MIC (Candida albicans [11]): 10 µg/mL (≈ 22.1 µM)
- Activity (Micrococcus luteus [3]): inactive
- MIC [20]: 1 µg/mL (≈ 2.21 µM)
- MIC (Bacillus subtilis [5]): 10 µg/mL (≈ 22.1 µM)
- MIC (Pseudomonas aeruginosa [6]): 10 µg/mL (≈ 22.1 µM)
